This passage reports inhibition and Ki results from ChEMBL document CHEMBL2321814, “Sulfocoumarins (1,2-benzoxathiine-2,2-dioxides): a class of potent and isoform-selective inhibitors of tumor-associated carbonic anhydrases” (J Med Chem, 2013).

Assay [1] concerns the target T1, Carbonic anhydrase 9 (Homo sapiens, UniProt Q16790). Briefly: Inhibition of human recombinant transmembrane CA9 catalytic domain after 15 mins by stopped-flow CO2 hydration method. The gist of the method:
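Recombinant CA IX catalytic domain was preincubated with inhibitor for 15 min at room temperature. CO2 hydration was followed by stopped-flow with phenol red (0.2 mM, 557 nm) in 20 mM Hepes pH 7.5 with 20 mM Na2SO4, CO2 1.7–17 mM. Initial rates came from at least six traces of the first 5–10% of reaction, minus uncatalyzed rates. Inhibitor dilutions went down to 0.01 nM in water.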

Assay [2] concerns the target T1, Carbonic anhydrase 9.
The target of assay [3] is Carbonic anhydrase 1 (Homo sapiens, UniProt P00915). Briefly: Inhibition of full length human recombinant CA1 cytosolic isoform after 6 hrs by stopped-flow CO2 hydration method.
The target of assay [4] is Carbonic anhydrase 2 (Homo sapiens, UniProt P00918). Briefly: Inhibition of full length human recombinant CA2 cytosolic isoform after 6 hrs by stopped-flow CO2 hydration method.
The target of assay [5] is Carbonic anhydrase 2 (Homo sapiens, UniProt P00918, A65S/N67Q). Briefly: Inhibition of human CA2 Ala65Ser and Asn67Gln double mutant expressed in Escherichia coli strain BL21 (DE3) after 6 hrs by stopped-flow CO2 hydration method. The gist of the method: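 CA II mutant mimicking the CA IX active site was expressed in E. coli BL21(DE3), IPTG-induced, and purified by His-trap, gel filtration and Mono-Q. Enzyme and inhibitor were preincubated 6 h at 4 °C. Stopped-flow CO2 hydration used phenol red (0.2 mM, 557 nm), 20 mM Hepes pH 7.5, 20 mM Na2SO4 and CO2 1.7–17 mM, with uncatalyzed rates subtracted. Three assays were run.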

Active and inactive are the calls of the source. The rule behind the calls is not given here. A value given as a limit tells only on which side of the number the result lay.

A word on the Ki: it is the equilibrium dissociation constant of an inhibitor or competing ligand from its target.

Sequence of Carbonic anhydrase 1 (P00915 whole entry, canonical isoform): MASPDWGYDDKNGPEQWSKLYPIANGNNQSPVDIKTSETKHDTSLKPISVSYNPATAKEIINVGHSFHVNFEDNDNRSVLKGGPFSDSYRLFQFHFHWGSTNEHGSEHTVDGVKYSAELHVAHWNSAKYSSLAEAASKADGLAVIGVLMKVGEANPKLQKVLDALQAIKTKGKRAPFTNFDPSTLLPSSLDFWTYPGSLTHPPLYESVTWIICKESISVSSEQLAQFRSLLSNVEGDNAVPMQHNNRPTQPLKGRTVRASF

`COc1cccc(-c2cn(-c3ccc4c(c3)C=CS(=O)(=O)O4)nn2)c1`: the inhibition entry in assay [1] was “inactive”. The molecule further registered a Ki in assay [2] of 49 nM.

As for `O=S1(=O)C=Cc2c(ccc3ccccc23)O1`, the Ki in assay [3] is > 100000 nM; in assay [4], > 100000 nM; in assay [2], 375 nM. In assay [1], the inhibition entry was “inactive”.

As to `COc1ccc(-c2cn(-c3ccc4c(c3)C=CS(=O)(=O)O4)nn2)cc1`, the inhibition result in assay [1] is “inactive”. Besides, the Ki in assay [2] amounted to 18 nM.

With `O=S1(=O)C=Cc2cc(Cl)cc(Cl)c2O1`, the Ki in assay [3] is > 100000 nM; in assay [4], > 100000 nM; in assay [2] it was 3260 nM. Besides, in assay [1], the inhibition result was “inactive”.

With `COC(=O)c1cn(-c2ccc3c(c2)C=CS(=O)(=O)O3)nn1`, the inhibition result in assay [1] was “inactive”. In assay [2], affinity was put at a Ki of 950 nM.

As for `O=S1(=O)C=Cc2cc(-n3cc(CO)nn3)ccc2O1`, in assay [1], the inhibition entry was “inactive”. The Ki in assay [2] stood at 58 nM.

Turning to `O=S1(=O)C=Cc2cc(Br)ccc2O1`, the Ki is > 100000 nM in assay [3], > 100000 nM in assay [4], 6830 nM in assay [2] and 930 nM in assay [5]. Moreover, in assay [1], the inhibition entry is “inactive”.

Regarding `O=S1(=O)C=Cc2cc(O)ccc2O1`, the Ki in assay [4] is > 100000 nM; in assay [2] it was 300 nM; in assay [5] it was 800 nM. In addition, the inhibition result in assay [1] was “inactive”.

Turning to `O=c1ccc2ccccc2o1`, in assay [1], the inhibition result was “inactive”.

In the case of `O=S1(=O)C=Cc2cc(-n3cc(-c4cccc(C(F)(F)F)c4)nn3)ccc2O1`, in assay [1], the inhibition entry is “inactive”. In addition, the Ki in assay [2] was found to be 48 nM.

Turning to `O=S1(=O)C=Cc2cc(OCc3ccccc3)ccc2O1`, the Ki in assay [4] was > 100000 nM; in assay [2], 275 nM; in assay [5] it was 2370 nM. The inhibition entry in assay [1] was “inactive”.

Take `O=S1(=O)C=Cc2cc(-n3cc(-c4ccccc4)nn3)ccc2O1`: the inhibition result in assay [1] is “inactive”. The molecule further came in with an inhibition constant Ki in assay [2] of 29 nM.

Take `C[Si](C)(C)c1cn(-c2ccc3c(c2)C=CS(=O)(=O)O3)nn1`: the inhibition result in assay [1] is “inactive”. The Ki in assay [2] amounted to 60 nM.

`CCOC(=O)c1cn(-c2ccc3c(c2)C=CS(=O)(=O)O3)nn1`: the inhibition entry in assay [1] was “inactive”. This molecule registered a Ki in assay [2] of 86 nM.

For `COc1cc2oc(=O)ccc2cc1[C@@H](O)CC(C)C`, in assay [1], the inhibition entry was “inactive”.

Consider `O=S1(=O)C=Cc2cc(-n3cc(-c4ccc(OC(F)(F)F)cc4)nn3)ccc2O1`, for which the inhibition entry in assay [1] was “inactive”. Also, the Ki in assay [2] was determined as 74 nM.

As for `CCN(CC)Cc1cn(-c2ccc3c(c2)C=CS(=O)(=O)O3)nn1`, in assay [1], the inhibition entry is “inactive”. The affinity in assay [2], expressed as Ki, was 25 nM.

With `O=[N+]([O-])c1ccc2c(c1)C=CS(=O)(=O)O2`, the results for the Ki in assay [4] and in assay [2] were > 100000 nM and 3770 nM, respectively. Besides, the inhibition entry in assay [1] was “inactive”.

As to `Nc1ccc2c(c1)C=CS(=O)(=O)O2`, in assay [1], the inhibition entry is “inactive”. This molecule also displayed a Ki in assay [2] of 46 nM.
